Assay results as given in ChEMBL document CHEMBL1158535, “Thiazole, oxadiazole, and carboxamide derivatives of artemisinin are highly selective and potent inhibitors of Toxoplasma gondii” (J Med Chem, 2010).
Calls of active or inactive are those of the source. The calls are words filed in the database; no cut-off is given here.

Assays:
Toxoplasma gondii [1] = test: Antiparasitic activity against Toxoplasma gondii 2F infected in HFF cells assessed as beta galactosidase activity after 5 days; type: functional, organism-based; conditions: 120 h
How it was run: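 HFF monolayers infected with β-galactosidase-expressing T. gondii 2F tachyzoites; compounds from final 320 μM serially diluted 0.5 log10, drug-free parasite control. After 4 days at 37°C/5% CO2, CPRG substrate added and incubated 1 more day. Absorbance 570-650 nm relative to parasite control. IC50 calculated; at least three independent experiments.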

Toxoplasma gondii [2] = test: Antiparasitic activity against Toxoplasma gondii 2F infected in HFF cells assessed as inhibition of parasite replication at 10 uM; type: functional, organism-based
How it was run: (§1)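 HFF monolayers inoculated with tachyzoites, 2 h at 37°C/5% CO2, then compound (1, 5 or 10 μM) or DMSO added. Replication 24-26 h, then fixed, permeabilized, immunolabeled anti-p30 with DAPI. Parasites per vacuole (1, 2, 4, 8+) counted by eye in 10 random fields; reported as modal number/doublings.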

[3] = Cytotoxicity against HFF after 5 days by CellTiter 96 Aqueous One Solution assay; conditions: human, HFF cells; read-out: TD50
Toxoplasma gondii [4] = test: Antiparasitic activity against Toxoplasma gondii 2F infected in HFF cells assessed as inhibition of parasite replication at 1 uM; type: functional, organism-based; how it was run: as §1
Toxoplasma gondii [5] = test: Antiparasitic activity against Toxoplasma gondii 2F infected in HFF cells assessed as inhibition of parasite replication at 5 uM; type: functional, organism-based; how it was run: as §1
[6] = Therapeutic index, ratio of TD50 for HFF cells to IC50 for Toxoplasma gondii F2; type: cell-based; conditions: human, read-out: TI

SMILES | IC50 (Toxoplasma gondii [1]) [nM] | Activity (Toxoplasma gondii [2]) | CC50 at 120 h [3] [nM] | Activity (Toxoplasma gondii [4]) | Activity (Toxoplasma gondii [5]) | selectivity ratio [6]
CC1=C(c2nc(C(C)(C)C)cs2)O[C@@H]2O[C@@]3(C)CC[C@H]4[C@H](C)CC[C@@H]1[C@@]24OO3 | 250 | Active | ≥ 320000 | Active | Active | 2250
CC1=C(c2nc(-c3ccc(C)cc3)cs2)O[C@@H]2O[C@@]3(C)CC[C@H]4[C@H](C)CC[C@@H]1[C@@]24OO3 | 350 |  | ≥ 320000 |  |  | 1610
CC1=C(C(=O)NCc2ccc(F)c(F)c2)O[C@@H]2O[C@@]3(C)CC[C@H]4[C@H](C)CC[C@@H]1[C@@]24OO3 | 470 |  | 78000 |  |  | 166
COc1cc(Cc2cnc(N)nc2N)cc(OC)c1OC [TRIMETHOPRIM] | 46000 |  | ≥ 320000 |  |  | 12
CC1=C(c2nc(-c3ccccc3)cs2)O[C@@H]2O[C@@]3(C)CC[C@H]4[C@H](C)CC[C@@H]1[C@@]24OO3 | 340 | Active | ≥ 320000 | Active | Active | 1650
CC1=C(C(=O)NCc2cc(F)cc(F)c2)O[C@@H]2O[C@@]3(C)CC[C@H]4[C@H](C)CC[C@@H]1[C@@]24OO3 | 360 |  | ≥ 320000 |  |  | 1560
CC1=C(C(=O)NCc2ccc(F)cc2)O[C@@H]2O[C@@]3(C)CC[C@H]4[C@H](C)CC[C@@H]1[C@@]24OO3 | 470 |  | 72000 |  |  | 153
CC1=C(c2nc(C)no2)O[C@@H]2O[C@@]3(C)CC[C@H]4[C@H](C)CC[C@@H]1[C@@]24OO3 | 840 |  | ≥ 320000 |  |  | 669
CC1=C(c2ncc(C)s2)O[C@@H]2O[C@@]3(C)CC[C@H]4[C@H](C)CC[C@@H]1[C@@]24OO3 | 370 | Active | ≥ 320000 | Active | Active | 1520
C[C@@H]1CC[C@H]2[C@@H](C)C(=O)O[C@@H]3O[C@@]4(C)CC[C@@H]1[C@]32OO4 [ARTEMISININ] | 640 |  | ≥ 320000 |  |  | 879
CC1=C(c2nc(-c3ccc(S(C)(=O)=O)cc3)cs2)O[C@@H]2O[C@@]3(C)CC[C@H]4[C@H](C)CC[C@@H]1[C@@]24OO3 | 420 |  | ≥ 320000 |  |  | 1340
CCc1csc(C2=C(C)[C@@H]3CC[C@@H](C)[C@@H]4CC[C@@]5(C)OO[C@@]34[C@H](O2)O5)n1 | 400 |  | ≥ 320000 |  |  | 1410
CC1=C(c2nc(-c3ccccc3)no2)O[C@@H]2O[C@@]3(C)CC[C@H]4[C@H](C)CC[C@@H]1[C@@]24OO3 | 440 | Active | 141000 | Active | Active | 320
CC1=C(C(=O)NCc2ccc(C(F)(F)F)cc2)O[C@@H]2O[C@@]3(C)CC[C@H]4[C@H](C)CC[C@@H]1[C@@]24OO3 | 340 |  | ≥ 320000 |  |  | 1650
CSc1ccc(-c2csc(C3=C(C)[C@@H]4CC[C@@H](C)[C@@H]5CC[C@@]6(C)OO[C@@]45[C@H](O3)O6)n2)cc1 | 400 |  | ≥ 320000 |  |  | 1410
CO[C@H]1O[C@@H]2O[C@@]3(C)CC[C@H]4[C@H](C)CC[C@@H]([C@H]1C)[C@@]24OO3 [ARTEMETHER] | 310 |  | ≥ 320000 |  |  | 1810
CC1=C(c2nc(C3CCCCC3)cs2)O[C@@H]2O[C@@]3(C)CC[C@H]4[C@H](C)CC[C@@H]1[C@@]24OO3 | 590 |  | 1800 |  |  | 3
CC1=C(c2nccs2)O[C@@H]2O[C@@]3(C)CC[C@H]4[C@H](C)CC[C@@H]1[C@@]24OO3 | 1100 |  | ≥ 320000 |  |  | 511
CC1=C(c2nc(C)c(C)s2)O[C@@H]2O[C@@]3(C)CC[C@H]4[C@H](C)CC[C@@H]1[C@@]24OO3 | 160 | Active | 38000 | Active | Active | 240
COc1ccc(-c2csc(C3=C(C)[C@@H]4CC[C@@H](C)[C@@H]5CC[C@@]6(C)OO[C@@]45[C@H](O3)O6)n2)cc1 | 750 |  | 19000 |  |  | 25
CNC(=O)C1=C(C)[C@@H]2CC[C@@H](C)[C@@H]3CC[C@@]4(C)OO[C@@]23[C@H](O1)O4 | 15000 |  | ≥ 320000 |  |  | 37
CCN(CC)C(=O)C1=C(C)[C@@H]2CC[C@@H](C)[C@@H]3CC[C@@]4(C)OO[C@@]23[C@H](O1)O4 | 11000 |  | 23000 |  |  | 2.1
CC1=C(C(=O)NCc2ccc(C)cc2)O[C@@H]2O[C@@]3(C)CC[C@H]4[C@H](C)CC[C@@H]1[C@@]24OO3 | 510 |  | 169000 |  |  | 331
CC1=C(c2nc(C)cs2)O[C@@H]2O[C@@]3(C)CC[C@H]4[C@H](C)CC[C@@H]1[C@@]24OO3 | 400 | Active | ≥ 320000 | Active | Active | 1410
CC1=C(C(=O)NCc2ccccc2)O[C@@H]2O[C@@]3(C)CC[C@H]4[C@H](C)CC[C@@H]1[C@@]24OO3 | 670 |  | ≥ 320000 |  |  | 839
CCNC(=O)C1=C(C)[C@@H]2CC[C@@H](C)[C@@H]3CC[C@@]4(C)OO[C@@]23[C@H](O1)O4 | 6800 |  | 259000 |  |  | 38
CC1=C(C(=O)NCc2cc(Br)cc(Br)c2)O[C@@H]2O[C@@]3(C)CC[C@H]4[C@H](C)CC[C@@H]1[C@@]24OO3 | 810 |  | ≥ 320000 |  |  | 694
